Assay results as given in ChEMBL document CHEMBL1681716, “Novel dihydrothieno[2,3-e]indazole derivatives as IκB kinase inhibitors” (Bioorg Med Chem Lett, 2011).
pIC50: −log10 of the molar value.

Tests used:
[1] = biological target: T1, Inhibitor of nuclear factor kappa-B kinase subunit beta (Homo sapiens, UniProt O14920); assay: Inhibition of human IKK-beta by substrate phosphorylation assay
T1 sequence (O14920 whole entry): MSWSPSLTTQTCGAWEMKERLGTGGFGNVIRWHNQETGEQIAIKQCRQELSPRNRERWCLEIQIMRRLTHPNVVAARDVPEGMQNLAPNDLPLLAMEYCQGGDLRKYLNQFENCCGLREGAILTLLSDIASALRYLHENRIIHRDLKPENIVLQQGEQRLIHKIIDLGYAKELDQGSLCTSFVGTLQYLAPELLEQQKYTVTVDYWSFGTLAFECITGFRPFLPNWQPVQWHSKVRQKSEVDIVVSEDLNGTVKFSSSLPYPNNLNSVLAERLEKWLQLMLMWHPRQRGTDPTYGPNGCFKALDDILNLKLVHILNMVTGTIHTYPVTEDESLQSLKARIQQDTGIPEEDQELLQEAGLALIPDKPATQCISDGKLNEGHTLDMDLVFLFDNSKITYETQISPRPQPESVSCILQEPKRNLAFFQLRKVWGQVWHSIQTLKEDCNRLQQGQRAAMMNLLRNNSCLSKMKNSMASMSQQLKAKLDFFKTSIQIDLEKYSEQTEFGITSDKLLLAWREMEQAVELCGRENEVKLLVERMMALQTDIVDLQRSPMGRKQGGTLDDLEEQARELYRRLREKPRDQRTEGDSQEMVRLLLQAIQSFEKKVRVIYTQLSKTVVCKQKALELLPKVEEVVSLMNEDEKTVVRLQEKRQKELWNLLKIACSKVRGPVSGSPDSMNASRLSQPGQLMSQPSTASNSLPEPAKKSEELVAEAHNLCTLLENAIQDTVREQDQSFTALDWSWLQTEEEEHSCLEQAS
In short: (§1)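 Human IKK-α or IKK-β was tested on a biotinylated 21-residue IκBα peptide captured on avidin-coated plates and blocked with 3% BSA. Enzyme in 25 mM Tris pH 7.4, 2 mM DTT and 0.01% Tween 20 was preincubated with compound (1% DMSO) for 10 min at 25 °C. An ATP/MgCl₂ solution started the reaction, which ran 60 min at 25 °C. Phospho-IκBα was detected with a mouse monoclonal antibody, then HRP anti-mouse IgG and TMB.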

THP-1 = assay: Antiinflammatory activity in human THP1 cells assessed as inhibition of LPS-induced TNF-alpha production after 6 hrs by ELISA; conditions: THP-1, 6 h
[2] = biological target: T2, Inhibitor of nuclear factor kappa-B kinase subunit alpha (Homo sapiens, UniProt O15111); assay: Inhibition of human IKK-alpha by substrate phosphorylation assay; in short: as §1
T2 sequence (O15111 whole entry): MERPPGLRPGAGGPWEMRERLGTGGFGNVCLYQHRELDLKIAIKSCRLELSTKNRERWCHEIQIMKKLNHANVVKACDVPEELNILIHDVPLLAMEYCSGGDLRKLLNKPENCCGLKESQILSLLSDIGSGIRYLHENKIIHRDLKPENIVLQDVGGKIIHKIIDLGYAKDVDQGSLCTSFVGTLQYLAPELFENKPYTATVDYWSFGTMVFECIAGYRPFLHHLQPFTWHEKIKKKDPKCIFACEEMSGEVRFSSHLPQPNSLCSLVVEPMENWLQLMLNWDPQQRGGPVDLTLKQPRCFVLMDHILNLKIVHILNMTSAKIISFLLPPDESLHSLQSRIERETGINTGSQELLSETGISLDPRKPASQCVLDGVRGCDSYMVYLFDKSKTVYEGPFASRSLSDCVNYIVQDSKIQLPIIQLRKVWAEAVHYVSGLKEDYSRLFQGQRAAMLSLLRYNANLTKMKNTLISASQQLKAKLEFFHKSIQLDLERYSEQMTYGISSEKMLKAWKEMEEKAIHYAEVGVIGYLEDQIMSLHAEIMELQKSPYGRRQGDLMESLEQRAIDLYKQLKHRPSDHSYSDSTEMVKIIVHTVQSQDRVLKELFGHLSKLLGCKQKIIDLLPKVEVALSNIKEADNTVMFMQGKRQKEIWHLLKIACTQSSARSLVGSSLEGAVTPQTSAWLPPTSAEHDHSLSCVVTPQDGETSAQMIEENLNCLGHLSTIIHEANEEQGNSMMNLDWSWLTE

Mus musculus = assay: Antiinflammatory activity in po dosed DBA/2 mouse assessed as inhibition of LPS-stimulated plasma TNFalpha production pretreated 60 mins before LPS challenge measured after 90 mins by ELISA; format: functional, organism-based
In short: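 Female DBA/2 mice were given compound by oral gavage at 3 and 10 mg/kg. After 60 min, LPS in 0.2 mL saline was injected i.p. Plasma TNF-α was measured by ELISA 90 min after the LPS challenge.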

| Compound | pIC50 [1] | pIC50 (THP-1) | pIC50 [2] | inhibition (Mus musculus) |
| --- | --- | --- | --- | --- |
| NC(=O)Nc1sc2c(c1C(N)=O)CCc1nn(C3CCCN(Cc4ccc(O)cc4F)C3)cc1-2 (stereo unspecified) | 6.05 | 6.15 |  |  |
| CN(CCn1cc2c(n1)CCc1c-2sc(NC(N)=O)c1C(N)=O)Cc1ccccc1 | 5.34 | 5.29 |  |  |
| NC(=O)Nc1sc2c(c1C(N)=O)CCc1nn(C3CCCCN(Cc4ccccc4)C3)cc1-2 (racemic) | < 5.00 |  |  |  |
| NC(=O)Nc1sc2c(c1C(N)=O)CCc1nn(Cc3ccncc3)cc1-2 | 5.64 | 5.05 |  |  |
| NC(=O)Nc1sc2c(c1C(N)=O)CCc1nn(C3CCCN(Cc4ccc(N)cc4F)C3)cc1-2 (stereo unspecified) | 6.30 | 6.30 | 5.05 |  |
| NC(=O)Nc1sc2c(c1C(N)=O)CCc1c-2cnn1Cc1ccc(F)cc1 | 6.70 | 4.92 |  |  |
| CCCCn1cc2c(n1)CCc1c-2sc(NC(N)=O)c1C(N)=O | 5.57 | 5.40 |  |  |
| NC(=O)Nc1sc2c(c1C(N)=O)CCc1nn(Cc3ccccc3)cc1-2 | 5.38 | 5.25 |  |  |
| NC(=O)Nc1sc2c(c1C(N)=O)CCc1nn(Cc3cccnc3)cc1-2 | 5.32 | 4.62 |  |  |
| NC(=O)Nc1sc2c(c1C(N)=O)CCc1nn(C3CCN(Cc4ccccc4)C3)cc1-2 (racemic) | 5.52 | 5.77 |  |  |
| COc1ccc(CN2CCCC(n3cc4c(n3)CCc3c-4sc(NC(N)=O)c3C(N)=O)C2)c(F)c1 (stereo unspecified) | 5.72 | 5.42 | < 4.00 |  |
| NC(=O)Nc1sc2c(c1C(N)=O)CCc1nn(C3CCCN(Cc4ccc(Cl)cc4F)C3)cc1-2 (stereo unspecified) | 6.30 | 5.36 | 4.39 |  |
| NC(=O)Nc1sc2c(c1C(N)=O)CCc1nn(Cc3ccccn3)cc1-2 | 5.35 | < 4.52 |  |  |
| NC(=O)Nc1sc2c(c1C(N)=O)CCc1nn(C3CCCN(Cc4ccc(Cl)cc4)C3)cc1-2 (stereo unspecified) | 5.60 | 6.22 | < 4.00 |  |
| COCCn1cc2c(n1)CCc1c-2sc(NC(N)=O)c1C(N)=O | 4.96 |  |  |  |
| CCCn1cc2c(n1)CCc1c-2sc(NC(N)=O)c1C(N)=O | 5.54 | 5.28 |  |  |

Continued, in another order:

| pIC50 [1] | pIC50 (THP-1) | pIC50 [2] | Compound | inhibition (Mus musculus) |
| --- | --- | --- | --- | --- |
| 5.51 | 6.52 |  | NC(=O)Nc1sc2c(c1C(N)=O)CCc1nn(C3CCCN(Cc4cc(F)c(F)cc4F)C3)cc1-2 (stereo unspecified) |  |
| 5.66 | 6.30 | < 4.00 | NC(=O)Nc1sc2c(c1C(N)=O)CCc1nn(C3CCCN(Cc4ccccc4)C3)cc1-2 (racemic) |  |
| 5.66 | 4.38 |  | CCCn1ncc2c1CCc1c-2sc(NC(N)=O)c1C(N)=O |  |
| 5.08 |  |  | CCCCCCn1cc2c(n1)CCc1c-2sc(NC(N)=O)c1C(N)=O |  |
| 5.15 | 5.60 |  | NC(=O)Nc1sc2c(c1C(N)=O)CCc1nn(C3CN(Cc4ccccc4)C3)cc1-2 |  |
| 5.77 | 6.10 | < 4.00 | NC(=O)Nc1sc2c(c1C(N)=O)CCc1nn(C3CCCN(Cc4ccc(F)cc4F)C3)cc1-2 (stereo unspecified) | Dose-dependent effect |
| 5.06 |  |  | CN(C)CCn1cc2c(n1)CCc1c-2sc(NC(N)=O)c1C(N)=O |  |
| < 5.00 |  |  | CC(=O)Nc1ccc(CN2CCCC(n3cc4c(n3)CCc3c-4sc(NC(N)=O)c3C(N)=O)C2)c(F)c1 (stereo unspecified) |  |
| 6.05 | 5.60 |  | NC(=O)Nc1sc2c(c1C(N)=O)CCc1nn(Cc3ccc(F)cc3)cc1-2 |  |
| 5.64 | 5.34 |  | CC(C)n1cc2c(n1)CCc1c-2sc(NC(N)=O)c1C(N)=O |  |
| 5.32 | 5.92 |  | NC(=O)Nc1sc2c(c1C(N)=O)CCc1nn(C3CCN(Cc4ccccc4)CC3)cc1-2 |  |
